Results: ChEMBL document CHEMBL1129728, “Structure-based design and synthesis of substituted 2-butanols as nonpeptidic inhibitors of HIV protease: secondary amide series” (J Med Chem, 1996)

Key:
[1] = target: T1, Human immunodeficiency virus type 1 protease (Human immunodeficiency virus 1, UniProt Q72874); experiment: (§1) Inhibitory activity against HIV PR in HIV-1 infected CEM-SS cell lines; type: cell-based
Method in brief: (§2)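 Antiviral activity in HIV-1-infected CEM cells, read out by a cell viability assay run to a previously described method. Compounds were tested across a dose range, and the antiviral IC50 was taken from the dose-response curve.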

[2] = target: T1, Human immunodeficiency virus type 1 protease; experiment: as §1; type: cell-based; remark: listed apart in the source
[3] = target: Human immunodeficiency virus type 1 protease (Human immunodeficiency virus 1) (UniProt Q72874); experiment: Inhibitory activity against HIV-1 PR in HIV-1 infected CEM-SS cell lines; activity @ 10 uM; type: cell-based
[4] = target: Human immunodeficiency virus type 1 protease (Human immunodeficiency virus 1) (UniProt Q72874); experiment: Inhibitory activity against HIV PR in HIV-1 infected CEM-SS cell lines; activity @ 200 uM
[5] = target: Human immunodeficiency virus type 1 protease (Human immunodeficiency virus 1) (UniProt Q72874); experiment: as §1; type: cell-based; settings: concentration not given here; method in brief: as §2
[6] = target: Human immunodeficiency virus type 1 protease (Human immunodeficiency virus 1) (UniProt Q72874); experiment: Inhibitory activity against HIV-1 PR in HIV-1 infected CEM-SS cell lines; activity @ 10 uM

Structure (SMILES) | IC50 [1] [µM] | Ki [2] [µM] | other results
CC(C)(C)NC(=O)c1ccccc1CC(O)CSc1ccccc1NC(=O)C(C)(C)C (stereo not drawn) | > 200 |  | 
CC(C)(C)NC(=O)c1cc(C(C)(C)C)ccc1CCC(O)Cc1ccc(C(C)(C)C)cc1C(=O)NC(C)(C)C (stereo not drawn) | 7 |  | 
CC(C)(C)NC(=O)c1ccccc1CCC(O)Cc1ccc2ccccc2c1C(=O)NC(C)(C)C (stereo not drawn) |  | 2.2 | 
CC(C)(C)NC(=O)c1ccccc1SCC(O)c1ccccc1C(=O)NC(C)(C)C (stereo not drawn) | > 200 |  | 
CC(C)(C)NC(=O)c1ccccc1C#CC(O)Cc1ccccc1C(=O)NC(C)(C)C (stereo not drawn) | 200 |  | 
CC(C)(C)NC(=O)c1ccccc1CC[C@H](O)CN1CCC[C@H]1C(=O)NC(C)(C)C |  |  | inhibition [3]: 10%
CC(C)(C)NC(=O)c1ccccc1/C=C/C(O)Cc1ccccc1C(=O)NC(C)(C)C (stereo not drawn) |  |  | inhibition [4]: 40%
CC(C)(C)NC(=O)c1ccccc1CCC(O)CN1CCCCC1C(=O)NC(C)(C)C (stereo in doubt; 11) |  |  | inhibition [5]: 20%
CC(C)N1CCC(CC(O)CCc2ccccc2C(=O)NC(C)(C)C)=C(C(=O)NC(C)(C)C)C1 (stereo not drawn) | 70 |  | 
CC(C)(C)NC(=O)c1ccccc1CCC(O)Cc1ccccc1C(=O)NC(C)(C)C (stereo not drawn) |  | 24 | 
CC(C)(C)NC(=O)c1cc(C(C)(C)C)ccc1CCC(O)Cc1ccc2ccccc2c1C(=O)NC(C)(C)C (stereo not drawn) |  | 1.2 | 
CC(C)(C)NC(=O)c1c(CCC(O)Cc2ccc3ccccc3c2C(=O)NC(C)(C)C)ccc2ccccc12 (stereo not drawn) |  | 1.4 | 
CC(C)(C)NC(=O)c1ccccc1CCC(O)CN1CCCCC1C(=O)NC(C)(C)C (stereo in doubt; 12) |  |  | inhibition [5]: 35%
CC(C)(C)NC(=O)c1ccccc1CC(O)CSc1ccccc1C(=O)NC(C)(C)C (stereo not drawn) |  | 83 | 
CC(C)(C)NC(=O)c1c(CC[C@@H](O)Cc2ccc3ccccc3c2C(=O)NC(C)(C)C)ccc2ccccc12 |  | 25 | 
CC(C)(C)NC(=O)c1ccccc1CC[C@@H](O)CN1CCC[C@H]1C(=O)NC(C)(C)C |  |  | inhibition [6]: 10%
CC(C)(C)NC(=O)c1ccccc1SCC(O)Cc1ccc2ccccc2c1C(=O)NC(C)(C)C (stereo not drawn) | 25 |  | 
CC(C)(C)NC(=O)c1c(CC[C@H](O)Cc2ccc3ccccc3c2C(=O)NC(C)(C)C)ccc2ccccc12 |  | 0.48 | 
